# Measured values taken from PubChem BioAssay.
# Activity calls are given as the source filed them. Cut-off read from the data, not from the text of the source, unless noted: active = inhibition above about 30%; inactive = the rest.
# Experiments:
# [1] = reducers of endogenous Her2 protein level, primary screen, SKBR3 breast tumor cells, AlphaScreen, ATP viability (AID 461;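 active = Her2 level under about 52% in both replicate screens, with viability over 70% of control, limit read from the data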;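 for Her2 level: lower value means less Her2 protein in the cells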;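 for viability: percent of carrier control wells set as 100% viability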); settings: 18-24 h, measured here: SKBR3 viability, ATP luminescence, at 10 µM
# [2] = target: Receptor tyrosine-protein kinase erbB-2 (Homo sapiens) (UniProt P04626); experiment: as above; settings: 18-24 h, at 10 µM, stronger effect = lower value
# [3] = SK-BR-3 cell growth inhibitors, pilot screen, 24 h, human (AID 572;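 active = viability at or below 10% of carrier control in both of two separate runs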;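 note: compound exposure lasted between 18 and 24 h rather than exactly 24 h; 100% = carrier-treated control wells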); settings: SK-BR-3 viability, CellTiter-Glo luminescence, at 10 µM, stronger effect = lower value
# [4] = HUVEC growth inhibition – cell-based, human, primary screen (AID 575;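 active = viability at or below 30% in both replicate assays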;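 note: 100% = median of untreated cell wells with 0.1% DMSO on each plate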); settings: HUVEC proliferation, CellTiter-Glo luminescence, 72 h; at 10 µM; stronger effect = lower value
# How it was run: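 Test system: primary human umbilical vein endothelial cells. Quantity: 1250 cells/well. Compound: single 10 µM dose, 0.1% DMSO, from 5x medium stock. Timing: 72 h treatment at 37 °C. Detection: ATP-based CellTiter-Glo luminescent read. Benchmarks: vehicle and MePR control wells. Format: 384-well plates coated with collagen.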
# [5] = growth inhibitors of H69AR lung tumor, primary screen, human, duplicate replicates (AID 580;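 active = viability at or under a set limit in both replicates, limit being median viability minus 3 SD, cut at about 48% in these data, passing the limit was not always enough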;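 note: 100% = mean luminescence of untreated wells and 0% = no signal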); settings: H69AR lung tumor cells viability, ATP luminescence, 72 h; at 10 µM; stronger effect = lower value
# [6] = reversal of MRP1-mediated doxorubicin resistance, pilot screen, H69AR cells, doxorubicin co-treatment (AID 601;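 active = viability loss from added drug above about 55%, and viability with drug at most 40%, in both replicates, limit read from the data, passing the limit was not always enough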); settings: CellTiter-Glo, 72 h, at 10 µM; for differential viability (reversal): stronger effect = higher value
# [7] = 384-well plate pilot, post-Golgi transport modulator project, inhibition of yeast transport mutant growth (AID 636; in the data active = inhibition above about 31%); settings: absorbance 615 nm, about 18 h, stronger effect = higher value
# [8] = growth suppression of yeast trafficking mutant, preliminary HTS, modulators of trafficking downstream of Golgi apparatus project, 1536-format plate, OD 615 nm (AID 637); settings: yeast transport mutant growth, absorbance 615 nm, 18 h; stronger effect = higher value
# [9] = H69AR cells + 2 uM doxorubicin, measured here: viability with 2 uM doxorubicin, stronger effect = lower value
# [10] = H69AR cells, compound alone cytotoxicity
# Chain of Receptor tyrosine-protein kinase erbB-2 (Homo sapiens) (P04626 whole entry, looked up): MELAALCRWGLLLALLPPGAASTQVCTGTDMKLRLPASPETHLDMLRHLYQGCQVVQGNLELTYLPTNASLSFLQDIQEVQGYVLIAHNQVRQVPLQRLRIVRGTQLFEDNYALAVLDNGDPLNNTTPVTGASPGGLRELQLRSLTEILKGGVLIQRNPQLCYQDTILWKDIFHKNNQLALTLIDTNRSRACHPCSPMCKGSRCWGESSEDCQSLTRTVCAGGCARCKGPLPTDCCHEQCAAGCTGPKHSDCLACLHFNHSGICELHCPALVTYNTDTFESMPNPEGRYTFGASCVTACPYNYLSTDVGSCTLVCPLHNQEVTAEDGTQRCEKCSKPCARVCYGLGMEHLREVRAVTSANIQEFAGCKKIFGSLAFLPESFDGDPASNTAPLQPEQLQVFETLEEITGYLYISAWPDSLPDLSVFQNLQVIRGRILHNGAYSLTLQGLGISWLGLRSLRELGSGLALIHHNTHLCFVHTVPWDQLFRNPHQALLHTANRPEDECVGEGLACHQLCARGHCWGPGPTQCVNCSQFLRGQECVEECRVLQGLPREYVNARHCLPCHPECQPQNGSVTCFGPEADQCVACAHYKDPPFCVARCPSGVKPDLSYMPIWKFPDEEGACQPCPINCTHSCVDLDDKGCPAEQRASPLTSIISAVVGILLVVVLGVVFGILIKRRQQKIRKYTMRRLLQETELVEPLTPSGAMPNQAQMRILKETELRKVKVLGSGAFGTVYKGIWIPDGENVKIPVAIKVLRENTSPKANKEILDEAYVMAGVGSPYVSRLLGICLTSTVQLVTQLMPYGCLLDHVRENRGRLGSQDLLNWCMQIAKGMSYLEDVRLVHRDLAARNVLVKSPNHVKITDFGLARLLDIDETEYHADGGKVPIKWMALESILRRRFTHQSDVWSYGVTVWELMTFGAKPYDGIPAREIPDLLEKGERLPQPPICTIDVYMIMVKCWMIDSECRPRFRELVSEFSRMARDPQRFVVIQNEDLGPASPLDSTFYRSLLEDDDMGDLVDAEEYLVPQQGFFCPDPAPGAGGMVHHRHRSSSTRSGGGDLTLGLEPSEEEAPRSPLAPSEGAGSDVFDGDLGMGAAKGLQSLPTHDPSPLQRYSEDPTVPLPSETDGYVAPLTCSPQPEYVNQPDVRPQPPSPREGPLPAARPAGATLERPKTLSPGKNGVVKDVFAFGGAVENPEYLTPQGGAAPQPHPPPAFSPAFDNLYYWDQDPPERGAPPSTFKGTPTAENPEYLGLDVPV
Compound,viability [1] [%],Her2 level [2],viability [3],viability [4],viability [5],differential viability (reversal) ([6]; H69AR cells + 2 uM doxorubicin),"viability [6, 9] [%]","viability [6, 10] [%]",inhibition [7],inhibition [8]
COC(=O)CN(c1nc(C)c(Cl)c(OC)n1)S(=O)(=O)c1ccc(C)cc1,117,104% (inactive),117% (inactive),86.9% (inactive),84.9% (inactive),2.96% (inactive),81.9,84.9,-3.64% (inactive),-2.86% (inactive)
OCc1nc(CO)n(Cc2ccccc2)n1,85.5,84% (inactive),85.5% (inactive),88.7% (inactive),102% (inactive),-5.83% (inactive),108,102,-1.05% (inactive),-0.48% (inactive)
O=C(CCn1c(=O)sc2ccccc21)Nc1nccs1,98.5,97% (inactive),98.5% (inactive),115% (inactive),108% (inactive),16.8% (inactive),91.5,108,-2.6% (inactive),-0.95% (inactive)
CCOc1cccc(/C(O)=C2/C(=O)C(=O)N(CCN3CCOCC3)C2c2cccnc2)c1 (stereo not given),98.5,99.5% (inactive),98.5% (inactive),87.3% (inactive),103% (inactive),5.18% (inactive),98.2,103,-3.68% (inactive),-3.17% (inactive)
CC(=O)N1CCN(C(=O)COc2ccc(Br)cc2)CC1,108,92.5% (inactive),108% (inactive),113% (inactive),105% (inactive),20.5% (inactive),84.6,105,-2.03% (inactive),0.16% (inactive)
CC(C)N(C=O)C1(C(=O)NC2CCCCC2)CCCCC1,100,106% (inactive),100% (inactive),97.9% (inactive),112% (inactive),13.7% (inactive),97.9,112,-0.53% (inactive),-6.61% (inactive)
COc1ccc(-c2cc3nc4n(c(=O)c3s2)CCC4)cc1,129,101% (inactive),129% (inactive),103% (inactive),84.1% (inactive),-4.84% (inactive),88.9,84.1,-5% (inactive),3.44% (inactive)
c1ccc(CC2CCN(C(c3cccs3)c3nnnn3C3CCCC3)CC2)cc1 (stereo not given),102,128% (inactive),102% (inactive),91.9% (inactive),93.4% (inactive),-0.24% (inactive),93.7,93.4,1.92% (inactive),-0.63% (inactive)
COc1cc(NC(=O)c2cc(CC(C)C)on2)c(OC)cc1Cl,92,102% (inactive),92% (inactive),105% (inactive),88.9% (inactive),-3.37% (inactive),92.2,88.9,1.15% (inactive),-5.33% (inactive)
CC1CN=C(N(C(=O)Nc2ccccc2)c2ccc(S(=O)(=O)N3CCOCC3)cc2)S1 (stereo not given),95.5,108% (inactive),95.5% (inactive),91.5% (inactive),95.3% (inactive),16.8% (inactive),78.5,95.3,-0.51% (inactive),-8.67% (inactive)
O=C(CCCCC(=O)NCc1cccs1)NCc1cccs1,95.5,106% (inactive),95.5% (inactive),99.7% (inactive),97.8% (inactive),0.77% (inactive),97,97.8,1.2% (inactive),-7.42% (inactive)
COCC(=O)N(Cc1cc2cc(OC)ccc2[nH]c1=O)c1ccccc1,104,112% (inactive),104% (inactive),90.3% (inactive),90.4% (inactive),3.91% (inactive),86.5,90.4,-2.86% (inactive),-6% (inactive)
CC1CN(c2nc(-c3ccccc3)nc3ccccc23)CC(C)O1 (stereo not given),91,134% (inactive),91% (inactive),88.2% (inactive),85.4% (inactive),4.54% (inactive),80.9,85.4,-3.72% (inactive),-5.67% (inactive)
O=c1[nH]c(NCc2ccco2)nnc1Cc1ccccc1Cl,96.5,84% (inactive),96.5% (inactive),41.2% (inactive),13.3% (active),-44.5% (inactive),57.8,13.3,-7.67% (inactive),4.92% (inactive)
O=C(CN1C(=O)c2cccc3cccc1c23)N1CCN(c2ccccc2)CC1,100,103% (inactive),100% (inactive),111% (inactive),113% (inactive),23.3% (inactive),89.5,113,1.49% (inactive),-1.5% (inactive)
COc1ccc(-c2noc(-c3ccccc3C(=O)NCc3ccco3)n2)cc1,93,104% (inactive),93% (inactive),107% (inactive),82.8% (inactive),-12.1% (inactive),94.9,82.8,-3.12% (inactive),-5.24% (inactive)
